Broadly, the EC50 is the concentration giving half of the maximal effect. One may read the AUC as the area under the concentration-time curve, a measure of exposure. A low value points to low exposure. The term Cmax denotes the peak of the concentration-time curve. Broadly, the CL/F is the apparent clearance, not corrected for the fraction that reaches the circulation. The Vd/F is the apparent distribution volume after extravascular dosing. Usually half-life stands for the time needed for the level to fall by half in the phase considered. For orientation: bioavailability means the share of a dose that reaches the circulation, judged against a reference dose that is usually intravenous. Lower therefore signals little systemic uptake. A word on the solubility: it is the concentration that dissolves in the medium under given conditions.

These results are taken from ChEMBL document CHEMBL3822410, “Novel substituted isoxazole FXR agonists with cyclopropyl, hydroxycyclobutyl and hydroxyazetidinyl linkers: Understanding and improving key determinants of pharmacological properties” (Bioorg Med Chem Lett, 2016).

Converted amounts (≈) assume the structure as drawn. The source made the active and inactive calls.

For data set [1], the target named is T1, Bile acid receptor (Homo sapiens, UniProt Q96RI1).
T1 sequence (Q96RI1 whole entry): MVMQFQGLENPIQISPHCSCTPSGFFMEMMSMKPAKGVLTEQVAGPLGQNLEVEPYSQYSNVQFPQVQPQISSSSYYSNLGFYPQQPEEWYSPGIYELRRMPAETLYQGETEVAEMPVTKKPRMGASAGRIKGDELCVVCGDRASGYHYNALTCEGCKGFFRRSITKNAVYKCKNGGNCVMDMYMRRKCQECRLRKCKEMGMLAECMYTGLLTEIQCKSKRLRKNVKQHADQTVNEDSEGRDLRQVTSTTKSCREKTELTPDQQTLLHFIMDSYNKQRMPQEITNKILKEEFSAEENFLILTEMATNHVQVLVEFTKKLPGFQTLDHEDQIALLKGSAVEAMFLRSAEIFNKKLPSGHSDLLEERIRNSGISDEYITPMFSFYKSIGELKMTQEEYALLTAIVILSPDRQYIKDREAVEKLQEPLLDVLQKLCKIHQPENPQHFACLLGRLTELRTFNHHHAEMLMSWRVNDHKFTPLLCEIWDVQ
Briefly: Agonist activity at GST-tagged FXR LBD (187 to 472 residues) (unknown origin) assessed as FXR interaction with b-CPSSHSSLTERHKILHRLLQEGSPS-COOH by FRET assay.

Data set [2] deals with Mus musculus. Kind of data set: Reduction in total cholesterol level in high fat diet enriched with cholesterol fed C57BL/6J mouse plasma at 10 mg/kg, po through gavage for 10 days measured after 4 hrs of final dosage relative to vehicle treated-control. In kind it is functional, organism-based. An outline of the steps:
(§1)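 C57BL/6J mice pre-fed and kept on high fat diet (60% kcal fat) with 1% (w/w) cholesterol; 10 mg/kg by oral gavage for 10 days. Plasma total cholesterol and triglycerides taken at sacrifice 4 h after final dose, expressed as % change versus vehicle group.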

Data set [3] in a line: Permeability of the compound assessed as compound influx measured after 16 hrs by PAMPA assay. In kind it is ADME. An outline of the steps:
(§2)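 PAMPA, 16 h at rt. Flux = [C_acceptor/(C_donor + C_acceptor)] × 100 × 2. Membrane enrichment = C_membrane × 2/(C_acceptor + C_donor), membrane phase extracted into a volume equal to the acceptor or donor compartment.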
In general terms: The PAMPA barrier holds no transporters, so it reflects passive diffusion.

A short description of data set [4]: AUC in C57BL/6J mouse at 5 mg/kg, po and 1 mg/kg, iv. The data set is classed as ADME, organism-based. The note with it: in vivo. In outline:
(§3)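 Mice dosed 5 mg/kg orally and 1 mg/kg intravenously; bioavailability from both arms, all other parameters (AUC, Cmax, T1/2, Cl/F, Vd/F) calculated from the oral arm.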

A short description of data set [5]: Cmax in C57BL/6J mouse at 5 mg/kg, po and 1 mg/kg, iv. The data set is classed as ADME, organism-based. As to conditions: in vivo. An outline of the steps: as §3
A short description of data set [6]: Apparent oral clearance in C57BL/6J mouse at 5 mg/kg. The data set is classed as ADME, organism-based. As to conditions: in vivo. In outline:
as §3

Data set [7] has as its target T2, Bile acid receptor (Homo sapiens) (UniProt Q96RI1).
T2 sequence (whole entry): T1 sequence (Q96RI1 whole entry)
Briefly: Agonist activity at GST-tagged FXR LBD (187 to 472 residues) (unknown origin) assessed as FXR interaction with b-CPSSHSSLTERHKILHRLLQEGSPS-COOH by FRET assay relative to GW4064.

The test system of data set [8] is Mus musculus. Briefly: Reduction in total triglyceride level in high fat diet enriched with cholesterol fed C57BL/6J mouse plasma at 10 mg/kg, po through gavage for 10 days measured after 4 hrs of final dosage relative to vehicle treated-control. In kind it is functional, organism-based. In outline: as §1
Data set [9] is described as follows: Permeability of the compound assessed as compound enrichment in membrane compartment measured after 16 hrs by PAMPA assay relative to control. The data set is classed as ADME. In outline: as §2
The target in data set [10] is T2, Bile acid receptor (Homo sapiens). Kind of data set: Agonist activity at C-terminal Gal4-tagged human FXR (187 to 472 residues) expressed in HEK-293 cells co-expressing pFRluc by mammalian one hybrid assay relative to GW4064. The data set is classed as cell-based. The note with it: HEK293. In outline: (§4)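 Transient transfection of HEK293 cells with Gal4 DBD–human FXR LBD (187–472) chimera under CMV promoter plus pFRluc Gal4-driven firefly luciferase reporter. Cells treated with serial compound dilutions. EC50 from at least three experiments; efficacy is extrapolated maximum signal of the dose-response, GW4064 set to 100%.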

Data set [11] in a line: Apparent oral volume of distribution in C57BL/6J mouse at 5 mg/kg. In kind it is ADME, organism-based. The note with it: in vivo. In outline: as §3
Data set [12] can be described thus: Half life in C57BL/6J mouse at 5 mg/kg, po and 1 mg/kg, iv. In kind it is ADME, organism-based. The note with it: in vivo. In outline:
as §3

For data set [13], the target named is T1, Bile acid receptor. Kind of data set: Agonist activity at C-terminal Gal4-tagged human FXR (187 to 472 residues) expressed in HEK-293 cells co-expressing pFRluc by mammalian one hybrid assay. The data set is classed as cell-based, HEK293. An outline of the steps:
as §4

Data set [14] can be described thus: Oral bioavailability in C57BL/6J mouse at 5 mg/kg. In kind it is ADME, organism-based. The note with it: in vivo. In outline:
as §3

The nature of data set [15]: Aqueous solubility of the compound. The data set is classed as physicochemical. As to conditions: buffer.
The target of data set [16] is T3, Nuclear receptor subfamily 1 group I member 2 (Homo sapiens, UniProt O75469).
T3 sequence (O75469 whole entry): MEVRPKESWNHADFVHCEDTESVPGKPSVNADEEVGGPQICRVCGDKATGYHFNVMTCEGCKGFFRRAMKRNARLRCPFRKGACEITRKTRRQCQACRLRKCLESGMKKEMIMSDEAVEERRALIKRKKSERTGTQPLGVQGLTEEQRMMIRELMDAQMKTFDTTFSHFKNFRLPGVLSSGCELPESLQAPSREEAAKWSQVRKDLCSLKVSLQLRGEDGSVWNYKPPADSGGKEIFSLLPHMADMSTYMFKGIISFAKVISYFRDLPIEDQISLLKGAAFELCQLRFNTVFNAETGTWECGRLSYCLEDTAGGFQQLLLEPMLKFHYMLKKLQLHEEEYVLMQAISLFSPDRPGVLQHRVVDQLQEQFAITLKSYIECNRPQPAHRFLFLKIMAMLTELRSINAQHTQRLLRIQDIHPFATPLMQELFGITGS
Briefly: Agonist activity at PXR (unknown origin) up to 5 uM.

Regarding `O=C(O)c1ccc(C2CC2c2ccc(OCc3c(-c4c(Cl)cccc4Cl)noc3C3CC3)cc2Cl)cc1` (racemic), the results for the EC50 on Bile acid receptor [1] and at Bile acid receptor [13] were 131 nM and 76 nM, respectively. Also, the outcome with Mus musculus [2] and in the data set on Mus musculus [8] was Active. Further, the permeability in data set [3] came to 14%. In [4], this compound registered an AUC of 430 ng·h/mL. This compound also registered a Cmax in [5] of 280 ng/mL. Moreover, the CL/F in data set [6] is 85 mL/min/kg. Further, the Efficacy in data set [7] is 100%; in data set [10] it was 85%. Also, the “fold change (FC)” value in [9] was 30. For the same compound, the Vd/F in [11] was found to be 3.6 L/kg. Further, the half-life in [12] was 30 min. In [14], this compound returned a bioavailability of 44%.
For `CC(C)n1nc(C(=O)O)cc1C1CC1c1ccc(OCc2c(-c3c(Cl)cccc3Cl)noc2C2CC2)cc1Cl` (racemic), the EC50 turned out to be 7 nM at Bile acid receptor [1] and 6 nM on Bile acid receptor [13]. In addition, the result in the data set on Mus musculus [2] and with Mus musculus [8] was Active. In data set [15], this compound gave a solubility of 158 µM (≈ 92.7 µg/mL). The permeability in data set [3] is 29%. Also, the AUC in data set [4] stood at 110 ng·h/mL. For the same compound, the Cmax in data set [5] worked out at 160 ng/mL. Moreover, in data set [6], the CL/F was 83 mL/min/kg. For the same compound, the Efficacy was found to be 102% in data set [7] and 81% in [10]. The “fold change (FC)” value in data set [9] was 22. In addition, in data set [11], the Vd/F came out at 5.5 L/kg. The compound also gave a half-life in data set [12] of 48 min. This compound also gave a bioavailability in data set [14] of 11%.
As for `CC(C)n1nc(C(=O)O)cc1[C@H]1C[C@](O)(c2ccc(OCc3c(-c4c(Cl)cccc4Cl)noc3C3CC3)cc2Cl)C1`, the EC50 on Bile acid receptor [1] is 9 nM; at Bile acid receptor [13], 110 nM. Moreover, the result in the data set on Mus musculus [2] and with Mus musculus [8] was Active. In data set [15], this compound had a solubility of 171 µM (≈ 105 µg/mL). For the same compound, the permeability in data set [3] was found to be 46%. Also, in [4], the AUC turned out to be 960 ng·h/mL. The compound also had a Cmax in data set [5] of 1470 ng/mL. Besides, the CL/F in [6] amounted to 16 mL/min/kg. Further, the figures for the Efficacy in [7] and in data set [10] were 100% and 78%, respectively. The “fold change (FC)” value in [9] was determined as 11. The Vd/F in data set [11] worked out at 0.8 L/kg. Moreover, in data set [16], the Activity result was “Not Active”. The half-life in data set [12] was 36 min. The bioavailability in data set [14] was found to be 18%.
With `O=C(O)c1cccc([C@H]2C[C@](O)(c3ccc(OCc4c(-c5c(Cl)cccc5Cl)noc4C4CC4)cc3Cl)C2)c1`, the concentration giving a half-maximal response (EC50) on Bile acid receptor [1] was 29 nM; at Bile acid receptor [13], 25 nM. The result in the data set with Mus musculus [2] and in the data set with Mus musculus [8] was Active. For the same compound, the permeability in [3] is listed as 24%. The compound further displayed an AUC in [4] of 8600 ng·h/mL. This compound also came in with a Cmax in data set [5] of 9800 ng/mL. Moreover, the CL/F in data set [6] turned out to be 4.7 mL/min/kg. For the same compound, the Efficacy in [7] was found to be 100%; in data set [10] it was 79%. Also, the “fold change (FC)” value in data set [9] is reported as 27. The Vd/F in data set [11] came out at 0.3 L/kg. In data set [12], this compound had a half-life of 36 min. In addition, the bioavailability in data set [14] was determined as 49%.
Regarding `O=C(O)c1cncc(N2CC(O)(c3ccc(OCc4c(-c5c(Cl)cccc5Cl)noc4C4CC4)cc3Cl)C2)c1`, the EC50 at Bile acid receptor [1] was determined as 7 nM; at Bile acid receptor [13], 552 nM. Moreover, in [15], the concentration in solution (solubility) came to 197 µM (≈ 116 µg/mL). Further, the permeability in data set [3] was found to be 35%. For the same compound, the Efficacy in [7] is 102%; in [10], 71%. Besides, the “fold change (FC)” value in [9] worked out at 3. Moreover, the Activity entry in data set [16] is given as “Not Active”.
